Active and inactive are the calls of the source. The calls are words filed in the database; no cut-off is given here.
Tests used:
[1] = molecular target: Aurora kinase B/Inner centromere protein (Homo sapiens, UniProt Q96GD4); assay: Inhibition of recombinant human full length C-terminal His6-tagged Aurora B//N-terminal GST-tagged INCENP (821-end residues) expressed in baculovirus infected sf21 cells using AKRRRLSSLRA substrate in presence of [gamma33P]ATP after 10 mins by scintillation counting method
Chain of Aurora kinase B/Inner centromere protein (Q96GD4 whole entry): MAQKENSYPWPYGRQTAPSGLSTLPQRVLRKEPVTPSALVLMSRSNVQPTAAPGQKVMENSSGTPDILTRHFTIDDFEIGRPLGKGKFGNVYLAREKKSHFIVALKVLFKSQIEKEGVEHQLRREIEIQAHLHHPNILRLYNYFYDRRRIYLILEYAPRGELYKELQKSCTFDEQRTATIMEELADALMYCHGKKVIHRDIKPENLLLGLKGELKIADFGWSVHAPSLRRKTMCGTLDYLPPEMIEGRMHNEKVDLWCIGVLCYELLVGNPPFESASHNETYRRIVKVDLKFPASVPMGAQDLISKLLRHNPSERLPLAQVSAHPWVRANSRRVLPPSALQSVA
Chain of Aurora kinase B/Inner centromere protein (Q9NQS7 whole entry, further chain): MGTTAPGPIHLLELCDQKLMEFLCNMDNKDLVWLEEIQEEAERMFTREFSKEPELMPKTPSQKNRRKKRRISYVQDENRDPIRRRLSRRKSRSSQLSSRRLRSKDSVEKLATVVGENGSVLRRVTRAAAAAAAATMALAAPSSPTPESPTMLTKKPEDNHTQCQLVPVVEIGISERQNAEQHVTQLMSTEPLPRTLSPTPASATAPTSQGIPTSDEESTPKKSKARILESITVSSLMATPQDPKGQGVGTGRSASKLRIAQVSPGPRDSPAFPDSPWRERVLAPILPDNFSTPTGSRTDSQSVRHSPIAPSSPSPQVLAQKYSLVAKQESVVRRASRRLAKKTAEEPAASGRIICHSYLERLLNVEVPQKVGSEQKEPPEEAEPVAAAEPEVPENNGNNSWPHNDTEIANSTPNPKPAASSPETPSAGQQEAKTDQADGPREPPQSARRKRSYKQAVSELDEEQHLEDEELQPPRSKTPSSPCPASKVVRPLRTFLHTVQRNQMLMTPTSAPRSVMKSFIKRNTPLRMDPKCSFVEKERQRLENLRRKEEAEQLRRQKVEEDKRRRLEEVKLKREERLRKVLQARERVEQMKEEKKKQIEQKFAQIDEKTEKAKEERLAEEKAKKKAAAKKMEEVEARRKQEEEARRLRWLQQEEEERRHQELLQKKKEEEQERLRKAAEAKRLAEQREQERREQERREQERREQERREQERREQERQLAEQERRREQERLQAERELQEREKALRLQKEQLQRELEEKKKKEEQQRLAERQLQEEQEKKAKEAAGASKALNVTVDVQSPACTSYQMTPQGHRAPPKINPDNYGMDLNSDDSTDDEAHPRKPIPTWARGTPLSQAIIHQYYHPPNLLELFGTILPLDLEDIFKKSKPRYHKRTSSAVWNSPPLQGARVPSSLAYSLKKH

A549 [2] = assay: Induction of apoptosis in human A549 cells assessed as necrotic cells at 1 uM after 48 hrs by annexin V-FITC/propidium iodide staining based flow cytometry (reference value: […]%); assay type: functional
A549 [3] = assay: Induction of apoptosis in human A549 cells assessed as necrotic cells at 10 uM after 48 hrs by annexin V-FITC/propidium iodide staining based flow cytometry (reference value: […]%); assay type: functional
NCI-H460 [4] = assay: Induction of apoptosis in human NCI-H460 cells assessed as necrotic cells at 10 uM after 48 hrs by annexin V-FITC/propidium iodide staining based flow cytometry (reference value: 1.34%); assay type: functional
T47D = assay: Induction of apoptosis in human T47D cells assessed as necrotic cells at 10 uM after 48 hrs by annexin V-FITC/propidium iodide staining based flow cytometry (reference value: 0.8%); assay type: functional
MDA-MB-231 [5] = assay: Induction of apoptosis in human MDA-MB-231 cells assessed as late apoptotic cells at 5 uM after 48 hrs by annexin V-FITC/propidium iodide staining based flow cytometry (reference value: 1.53%); assay type: functional
MDA-MB-231 [6] = assay: Induction of apoptosis in human MDA-MB-231 cells assessed as necrotic cells at 1 uM after 48 hrs by annexin V-FITC/propidium iodide staining based flow cytometry (reference value: […]); assay type: functional
MDA-MB-231 [7] = assay: Induction of apoptosis in human MDA-MB-231 cells assessed as late apoptotic cells at 1 uM after 48 hrs by annexin V-FITC/propidium iodide staining based flow cytometry (reference value: 1.53%); assay type: functional
MDA-MB-231 [8] = assay: Induction of apoptosis in human MDA-MB-231 cells assessed as early apoptotic cells at 10 uM after 48 hrs by annexin V-FITC/propidium iodide staining based flow cytometry (reference value: 0.4%); assay type: functional
A549 [9] = assay: Cell cycle arrest in human A549 cells assessed as accumulation at G2 phase at 2.5 to 10 uM after 24 hrs by propidium iodide staining based flow cytometry; assay type: functional
Procedure, shortened: (§1)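 Cells were exposed for 24 h to a range of concentrations (625 nM, 2.5 and 10 µM), with DMSO vehicle as control. They were then stained with propidium iodide and analysed by flow cytometry to obtain the percentages of cells in G0/G1, S and G2 phases.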

[10] = molecular target: CDK2/Cyclin A2 (Homo sapiens) (UniProt P24941+P20248); assay: Inhibition of recombinant human full length C-terminal 6His-tagged CDK2/N-terminal GST-tagged Cyclin-A co-expressed in baculovirus infected sf21 cells at 1 uM relative to control
HepG2 [11] = assay: Cell cycle arrest in human HepG2 cells assessed as accumulation at G2 phase at 2.5 to 10 uM after 24 hrs by propidium iodide staining based flow cytometry; assay type: functional; procedure, shortened: as §1
[12] = molecular target: Cyclin-dependent kinase 1/cyclin B1 (Homo sapiens) (UniProt P06493+P14635); assay: Inhibition of recombinant human full length C-terminal 6His-tagged CDK1/N-terminal GST-tagged Cyclin-B co-expressed in baculovirus infected sf21 cells at 1 uM using histone H1 substrate in presence of [gamma33P]ATP after 10 mins by scintillation counting method relative to control
Chain of Cyclin-dependent kinase 1/cyclin B1 (Homo sapiens) (P06493 whole entry, looked up): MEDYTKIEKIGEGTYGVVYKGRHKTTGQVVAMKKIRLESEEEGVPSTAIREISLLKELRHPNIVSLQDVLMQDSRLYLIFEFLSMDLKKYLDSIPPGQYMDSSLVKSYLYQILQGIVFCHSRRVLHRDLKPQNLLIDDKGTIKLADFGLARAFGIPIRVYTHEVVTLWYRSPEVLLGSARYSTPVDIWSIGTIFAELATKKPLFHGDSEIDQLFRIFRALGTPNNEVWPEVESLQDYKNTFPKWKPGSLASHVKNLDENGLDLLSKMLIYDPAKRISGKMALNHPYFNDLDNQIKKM
Chain of Cyclin-dependent kinase 1/cyclin B1 (Homo sapiens) (P14635 whole entry, looked up): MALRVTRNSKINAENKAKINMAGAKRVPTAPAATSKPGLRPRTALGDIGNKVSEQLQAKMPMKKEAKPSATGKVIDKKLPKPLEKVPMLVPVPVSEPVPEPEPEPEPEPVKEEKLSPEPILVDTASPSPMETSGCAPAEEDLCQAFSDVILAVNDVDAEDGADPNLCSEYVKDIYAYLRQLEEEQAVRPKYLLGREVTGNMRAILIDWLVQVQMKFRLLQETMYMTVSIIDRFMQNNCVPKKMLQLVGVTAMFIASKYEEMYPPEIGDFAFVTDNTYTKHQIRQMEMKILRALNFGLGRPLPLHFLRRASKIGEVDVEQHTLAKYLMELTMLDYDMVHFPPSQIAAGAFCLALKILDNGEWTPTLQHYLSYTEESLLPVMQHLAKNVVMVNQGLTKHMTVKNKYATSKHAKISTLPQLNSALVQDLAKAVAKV

[13] = molecular target: Serine/threonine-protein kinase TAO2 (Homo sapiens, UniProt Q9UL54); assay: Inhibition of recombinant human N-terminal His6-tagged TAO2 expressed in sf21 cells
Chain of Serine/threonine-protein kinase TAO2 (Q9UL54 whole entry): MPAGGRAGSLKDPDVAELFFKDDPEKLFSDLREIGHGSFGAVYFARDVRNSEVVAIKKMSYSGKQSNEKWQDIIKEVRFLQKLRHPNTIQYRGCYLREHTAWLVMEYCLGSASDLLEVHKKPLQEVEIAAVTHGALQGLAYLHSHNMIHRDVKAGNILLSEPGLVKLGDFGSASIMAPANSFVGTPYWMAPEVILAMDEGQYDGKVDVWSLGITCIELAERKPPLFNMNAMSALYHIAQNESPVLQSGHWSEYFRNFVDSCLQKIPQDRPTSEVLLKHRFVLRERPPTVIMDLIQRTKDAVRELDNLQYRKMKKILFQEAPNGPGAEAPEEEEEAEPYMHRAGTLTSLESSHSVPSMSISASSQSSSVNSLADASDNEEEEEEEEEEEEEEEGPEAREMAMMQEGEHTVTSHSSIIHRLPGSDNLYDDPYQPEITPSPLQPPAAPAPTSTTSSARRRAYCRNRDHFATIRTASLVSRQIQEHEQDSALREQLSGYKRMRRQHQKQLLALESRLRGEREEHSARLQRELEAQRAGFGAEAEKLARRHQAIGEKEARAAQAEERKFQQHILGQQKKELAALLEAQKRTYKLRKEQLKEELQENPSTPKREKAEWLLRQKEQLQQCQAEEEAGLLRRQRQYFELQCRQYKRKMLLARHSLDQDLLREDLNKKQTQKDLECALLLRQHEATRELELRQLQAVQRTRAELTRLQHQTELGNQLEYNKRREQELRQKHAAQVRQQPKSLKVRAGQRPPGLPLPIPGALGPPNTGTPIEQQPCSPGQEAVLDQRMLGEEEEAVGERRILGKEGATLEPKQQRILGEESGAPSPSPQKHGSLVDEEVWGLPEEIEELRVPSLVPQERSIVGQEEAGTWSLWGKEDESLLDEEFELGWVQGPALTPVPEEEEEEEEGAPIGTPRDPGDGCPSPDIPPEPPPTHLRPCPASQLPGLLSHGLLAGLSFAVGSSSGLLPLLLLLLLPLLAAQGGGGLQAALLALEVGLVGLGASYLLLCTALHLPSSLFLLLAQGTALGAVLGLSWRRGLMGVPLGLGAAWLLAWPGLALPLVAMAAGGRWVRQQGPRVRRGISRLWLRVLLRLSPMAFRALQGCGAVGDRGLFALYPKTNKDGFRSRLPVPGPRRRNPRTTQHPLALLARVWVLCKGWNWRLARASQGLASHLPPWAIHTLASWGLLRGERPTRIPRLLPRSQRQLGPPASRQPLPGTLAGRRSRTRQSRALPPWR

[14] = molecular target: Calcium/calmodulin-dependent protein kinase kinase 2 (Homo sapiens, UniProt Q96RR4); assay: Inhibition of recombinant human full length C-terminal 6His-tagged CaMKK2 expressed in baculovirus infected sf21 cells
Chain of Calcium/calmodulin-dependent protein kinase kinase 2 (Q96RR4 whole entry): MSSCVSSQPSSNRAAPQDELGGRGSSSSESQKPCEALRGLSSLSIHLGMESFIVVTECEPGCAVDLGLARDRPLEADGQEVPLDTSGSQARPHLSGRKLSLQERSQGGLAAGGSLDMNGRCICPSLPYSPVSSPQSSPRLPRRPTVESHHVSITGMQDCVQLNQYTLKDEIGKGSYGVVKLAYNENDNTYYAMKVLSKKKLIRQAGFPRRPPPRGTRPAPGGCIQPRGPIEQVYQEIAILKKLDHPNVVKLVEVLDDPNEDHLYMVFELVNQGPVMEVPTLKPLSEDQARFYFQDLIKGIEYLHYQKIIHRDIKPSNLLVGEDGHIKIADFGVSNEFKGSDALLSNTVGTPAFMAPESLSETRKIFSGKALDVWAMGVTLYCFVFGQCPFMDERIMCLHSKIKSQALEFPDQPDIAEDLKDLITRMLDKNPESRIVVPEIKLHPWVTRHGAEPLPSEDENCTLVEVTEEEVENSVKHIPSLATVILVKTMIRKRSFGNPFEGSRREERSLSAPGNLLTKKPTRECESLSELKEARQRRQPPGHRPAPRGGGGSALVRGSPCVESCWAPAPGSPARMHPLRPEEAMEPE

4T1 [15] = assay: Cytotoxicity against mouse 4T1 cells assessed as reduction in cell viability after 72 hrs by CCK8 assay; assay type: functional, cell-based; settings: 4T1, 72 h
HepG2 [16] = assay: Induction of apoptosis in human HepG2 cells assessed as necrotic cells at 10 uM after 48 hrs by annexin V-FITC/propidium iodide staining based flow cytometry (reference value: 2.32%); assay type: functional
Hep 3B2 [17] = assay: Induction of apoptosis in human Hep3B cells assessed as necrotic cells at 10 uM after 48 hrs by annexin V-FITC/propidium iodide staining based flow cytometry (reference value: 4.97%); assay type: functional
Hep 3B2 [18] = assay: Induction of apoptosis in human Hep3B cells assessed as necrotic cells at 1 uM after 48 hrs by annexin V-FITC/propidium iodide staining based flow cytometry (reference value: 4.97%); assay type: functional
NCI-H460 [19] = assay: Downregulation of CDK4 protein expression in human NCI-H460 cells after 48 hrs by Western blot method; assay type: functional, cell-based
Procedure, shortened: (§2)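 Treated cells were lysed and CDK4 and cyclin D1 protein levels were assessed by Western blot.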

A549 [20] = assay: Downregulation of Cyclin-D1 protein expression in human A549 cells after 48 hrs by Western blot method; assay type: functional, cell-based; procedure, shortened: as §2
Hep 3B2 [21] = assay: Downregulation of Cyclin-D1 protein expression in human Hep3B cells after 48 hrs by Western blot method; assay type: functional, cell-based; procedure, shortened: as §2
NCI-H460 [22] = assay: Induction of apoptosis in human NCI-H460 cells assessed as reduction in Bcl2 protein expression after 48 hrs by Western blot method; assay type: functional, cell-based
Procedure, shortened: (§3)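 Cells were treated with or without test agent, alongside a control, for 48h. They were then lysed and analysed by Western blot for Bcl-2 protein and cleaved caspase 3.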

HepG2 [23] = assay: Induction of apoptosis in human HepG2 cells assessed as reduction in Bcl2 protein expression after 48 hrs by Western blot method; assay type: functional, cell-based; procedure, shortened: as §3
Hep 3B2 [24] = assay: Induction of apoptosis in human Hep3B cells assessed as reduction in Bcl2 protein expression after 48 hrs by Western blot method; assay type: functional, cell-based
Procedure, shortened: (§4)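 Cells were treated with or without compound and control for 48 h, then lysed. Bcl-2 and cleaved caspase 3 were assessed by Western blot.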

A549 [25] = assay: Induction of apoptosis in human A549 cells assessed as caspase-3 cleavage after 48 hrs by Western blot method; assay type: functional, cell-based; procedure, shortened: as §4
Histone deacetylase 1 [26] = molecular target: T1, Histone deacetylase 1 (Homo sapiens, UniProt Q13547); assay: Inhibition of HDAC1 in human MDA-MB-231 cells assessed as increase in p53 phosphorylation at Ser15 residue at 1 to 5 uM after 48 hrs by Western blot method; assay type: cell-based
T1 sequence (Q13547 whole entry): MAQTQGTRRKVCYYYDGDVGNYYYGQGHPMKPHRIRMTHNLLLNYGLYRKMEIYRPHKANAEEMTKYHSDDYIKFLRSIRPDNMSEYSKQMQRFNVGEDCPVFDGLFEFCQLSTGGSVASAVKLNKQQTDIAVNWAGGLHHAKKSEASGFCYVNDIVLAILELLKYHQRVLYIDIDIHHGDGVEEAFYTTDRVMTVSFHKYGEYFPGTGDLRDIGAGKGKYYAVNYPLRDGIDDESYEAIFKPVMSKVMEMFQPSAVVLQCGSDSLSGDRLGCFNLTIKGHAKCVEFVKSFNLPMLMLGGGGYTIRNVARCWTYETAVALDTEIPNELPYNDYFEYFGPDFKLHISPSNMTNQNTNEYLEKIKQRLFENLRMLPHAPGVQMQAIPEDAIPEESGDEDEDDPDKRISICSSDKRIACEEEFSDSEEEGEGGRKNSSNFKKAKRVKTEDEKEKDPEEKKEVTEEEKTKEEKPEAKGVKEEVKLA

Histone deacetylase 1 [27] = molecular target: T1, Histone deacetylase 1; assay: Inhibition of HDAC1 in human NCI-H460 cells assessed as increase in p53 phosphorylation at Ser15 residue at 1 to 5 uM after 48 hrs by Western blot method; assay type: cell-based
Histone deacetylase 1 [28] = molecular target: T1, Histone deacetylase 1; assay: Inhibition of HDAC1 in human A549 cells assessed as increase in acetylated histone-H3 level at 0.1 to 1 uM after 24 hrs by immunofluorescence assay; assay type: cell-based
[29] = Bioavailability in Sprague-Dawley rat at 20 mg/kg, ip administered as single dose by HPLC analysis; assay type: ADME, organism-based; settings: in vivo
Rattus norvegicus = assay: Apparent volume of distribution at steady state in Sprague-Dawley rat at 20 mg/kg, ip administered as single dose by HPLC analysis; assay type: ADME, organism-based; settings: in vivo
4T1 [30] = assay: Antitumor activity against mouse Fluc-labeled 4T1 cells implanted in Balb/c mouse assessed as tumor growth inhibition at 130 mg/kg, ip administered daily for 18 days measured after 8 to 25 days by bioluminescence assay relative to control; assay type: functional; settings: 4T1, ip, read-out: TGI

SMILES: CN(C)C(=O)c1cc2cnc(Nc3ccc(NC(=O)CCCCCCC(=O)NO)cc3)nc2n1C1CCCC1
- IC50 [1]: 19 nM
- Activity (A549 [2]): 6.67%
- Activity (A549 [3]): 6.38%
- Activity (NCI-H460 [4]): 5.58%
- Activity (T47D): 2.62%
- Activity (MDA-MB-231 [5]): 5.76%
- Activity (MDA-MB-231 [6]): 1.65%
- Activity (MDA-MB-231 [7]): 1.97%
- Activity (MDA-MB-231 [8]): 5.09%
- Activity (A549 [9]): Active
- inhibition [10]: 71%
- Activity (HepG2 [11]): Active
- inhibition [12]: 55%
- IC50 [13]: 84 nM
- IC50 [14]: 53 nM
- IC50 (4T1 [15]): 1110 nM
- Activity (HepG2 [16]): 5.75%
- Activity (Hep 3B2 [17]): 3.02%
- Activity (Hep 3B2 [18]): 3.3%
- Activity (NCI-H460 [19]): Dose-dependent effect
- Activity (A549 [20]): Dose-dependent effect
- Activity (Hep 3B2 [21]): Dose-dependent effect
- Activity (NCI-H460 [22]): Active
- Activity (HepG2 [23]): Active
- Activity (Hep 3B2 [24]): Active
- Activity (A549 [25]): Active
- inhibition (Histone deacetylase 1 [26]): Active
- inhibition (Histone deacetylase 1 [27]): Active
- inhibition (Histone deacetylase 1 [28]): Active
- bioavailability [29]: 34.7%
- Vdss(app) (Rattus norvegicus): 119.94 L/kg
- inhibition in vivo at 130 mg/kg (4T1 [30]): 84.8%

— ChEMBL document CHEMBL4020842, “Discovery of N1-(4-((7-Cyclopentyl-6-(dimethylcarbamoyl)-7 H-pyrrolo[2,3- d]pyrimidin-2-yl)amino)phenyl)- N8-hydroxyoctanediamide as a Novel Inhibitor Targeting Cyclin-dependent Kinase 4/9 (CDK4/9) and Histone Deacetlyase1 (HDAC1) against Malignant Cancer” (J Med Chem, 2018)
